High-throughput results as filed in PubChem.
A selection: hits, their analogues and other compounds. The true share with any hit is near 4%.
Pf gamet viab: late stage P. falciparum gametocyte viability inhibitors, primary screen, ATP luminescence, HTS; P. falciparum stage V gametocytes, 24 h; inhibition, % at 10.9 µM; AID 743093, 2013; actives 0.065% (n = 150,000);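 active = inhibition above the mean plus 3 SD of compounds within the control limits, set per campaign, cut at about 38% in these data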;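 note: 0% = DMSO wells and 100% = medium only without gametocytes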
MT stabilizer: microtubule stabilizers in HeLa cells, primary screen, imaging, high-content imaging; AID 2205, 2009; actives 0.83% (n = 200,000); HeLa tubulin immunostaining HCS, 24 h; share of cells brighter than vehicle mean+2SD; % tubulin-high responders, % at 10 µM;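 active = plate Z-score above 3 for both tubulin-high and condensed-nucleus cell shares, with cell loss under 80%, at 10 µM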;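 note: anti alpha tubulin signal scored within the nucleus-defined area of each cell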
b-catenin transl: modulators of beta-catenin nuclear translocation, primary screen, imaging, HeLa cells, immunofluorescence, high-content. actives 0.3% (n = 190,000). nuclear translocation activity, % at 5 µM;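 active = nuclear translocation activity above 50% at 5 µM, with a well cell count of 50 or more; inconclusive = wells under 50 cells across six images, flagged as toxic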;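 note: per-cell ratio of nuclear to cytoplasmic median beta-catenin stain intensity; plate controls were DMSO negative control for no effect and GSK-3 inhibitor IX positive control for full effect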
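Test system: HeLa cells, endogenous beta-catenin; Compound: single 5 µM dose plus 0.02–20 µM confirmation series; Times: compound exposure 24 h at 37°C; Signal: fluorescence imaging of beta-catenin antibody stain plus DAPI; Read-out: % activation, nuclear-to-cytoplasmic median beta-catenin signal ratio per cell.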
WT yeast gro inh: growth inhibition of WT strain, primary screen, mitochondrial fusion inhibitor project, WT and mutant strains, chemical genetic; inhibition, % at 10 µM; AID 1362, 2008; mitochondrial fusion phenotypic screen; actives 2.1% (n = 190,000); in the data active = inhibition above about 58%; tested in S. cerevisiae
KCC2 mod: KCC2 cotransporter modulators, thallium flux, primary screen, cell-based, HEK293 KCC2, FluoZin-2 fluorescence, MLSMR | KCC2 cells, thallium flux FluoZin-2 fluorescence | B-score of Tl+ flux slope (higher = more flux/activation; lower = inhibition) at 10 µM | actives 2.2% (n = 190,000);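 active = thallium flux slope and its plate-corrected score both differing from the plate sample mean at a set confidence after two filtering rounds, in either direction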;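 note: slope of fluorescence scaled to starting intensity during 10 to 20 s after thallium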
Target sequence (Q9H2X9 whole entry, looked up): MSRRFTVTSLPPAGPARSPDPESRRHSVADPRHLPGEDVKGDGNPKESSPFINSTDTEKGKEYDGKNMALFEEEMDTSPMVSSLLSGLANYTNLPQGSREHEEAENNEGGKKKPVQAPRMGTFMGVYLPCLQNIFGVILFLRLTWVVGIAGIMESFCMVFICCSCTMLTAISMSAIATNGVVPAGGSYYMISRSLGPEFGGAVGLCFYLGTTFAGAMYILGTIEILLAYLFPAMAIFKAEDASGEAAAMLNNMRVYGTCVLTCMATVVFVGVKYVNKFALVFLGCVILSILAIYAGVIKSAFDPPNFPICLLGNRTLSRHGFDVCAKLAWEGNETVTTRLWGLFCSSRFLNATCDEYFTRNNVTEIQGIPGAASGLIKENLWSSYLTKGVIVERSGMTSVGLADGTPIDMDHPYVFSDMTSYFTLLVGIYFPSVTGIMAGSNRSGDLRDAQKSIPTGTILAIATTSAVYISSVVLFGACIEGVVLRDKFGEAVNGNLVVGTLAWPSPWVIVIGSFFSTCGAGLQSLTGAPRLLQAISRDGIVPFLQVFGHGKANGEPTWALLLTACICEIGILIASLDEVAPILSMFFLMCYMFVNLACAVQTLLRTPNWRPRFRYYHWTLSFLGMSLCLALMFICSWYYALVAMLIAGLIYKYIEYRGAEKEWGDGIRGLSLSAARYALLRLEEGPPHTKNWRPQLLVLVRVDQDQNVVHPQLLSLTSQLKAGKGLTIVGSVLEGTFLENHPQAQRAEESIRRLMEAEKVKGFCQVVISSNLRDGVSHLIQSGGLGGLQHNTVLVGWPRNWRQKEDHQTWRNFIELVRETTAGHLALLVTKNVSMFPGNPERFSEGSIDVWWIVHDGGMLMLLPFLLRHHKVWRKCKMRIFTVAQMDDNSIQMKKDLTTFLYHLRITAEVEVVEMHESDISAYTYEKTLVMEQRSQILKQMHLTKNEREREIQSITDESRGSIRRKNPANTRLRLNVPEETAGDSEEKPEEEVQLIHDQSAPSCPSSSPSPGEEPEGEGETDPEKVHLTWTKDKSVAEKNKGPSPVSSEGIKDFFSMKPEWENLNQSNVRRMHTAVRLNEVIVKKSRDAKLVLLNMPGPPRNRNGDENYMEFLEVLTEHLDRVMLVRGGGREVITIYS
KCC2 sec1: KCC2 modulators in sodium-free buffer, confirmation, cell-based, HEK293 KCC2, thallium flux, secondary assay; shares compounds with KCC2 mod; FluoZin2 fluorescence; stronger effect = higher value; normalised thallium flux (F/F0 slope) at 10 µM; actives 15% (n = 3,700);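 active = thallium flux slope above the same plate's solvent-only control mean plus 3 SD; inconclusive = the two replicate wells disagree; inactive = no significant difference from solvent-only control wells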
KCC2 bumet counter: thallium flux persisting under bumetanide in KCC2 cells, confirmation, counter-screen for KCC2 modulator project, cell-based, HEK293 KCC2, FluoZin2, secondary assay 3; shares compounds with KCC2 mod; HEK293-KCC2 + bumetanide/ouabain; stronger effect = higher value; normalized thallium flux at 10 µM; actives 49% (n = 3,700); AID 1714, 2009;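 active = thallium entry rate above the same plate's blocked-transporter control wells by more than 3 SD; inconclusive = the two repeat wells disagree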;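 note: raw slope of fluorescence over initial fluorescence between 10 and 20 s after thallium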
KCC2 secondary2: KCC2 modulators without ouabain present, confirmation, cell-based, HEK293 KCC2, thallium flux, FluoZin2, secondary assay 2; shares compounds with KCC2 mod; thallium flux FluoZin2 fluorescence; actives lie on both sides; F/F0 rise rate, 10–20 s post-thallium; normalized thallium flux at 10 µM; actives 23% (n = 3,700); AID 1715, 2009;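 active = thallium flux slope more than 3 SD above or below the plate's solvent-only control mean, mostly below; inconclusive = the two repeat wells disagreed; inactive = no significant shift from solvent-only controls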;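 note: raw slope with 0.1% DMSO as baseline and bumetanide as block control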
HEK counter1: thallium flux modulation in parental HEK cells, confirmation, counter-screen for KCC2 modulator project, cell-based, counterscreen 1; shares compounds with KCC2 mod; HEK293 parental cells, thallium flux FluoZin2, ouabain; baseline-ratio fluorescence slope, 10–20 s after thallium; thallium flux rate (normalised fluorescence) at 10 µM; actives 46% (n = 3,700); AID 1716, 2009;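 active = thallium flux rate significantly above the same plate's solvent-only control wells, beyond their mean plus 3 SD; inconclusive = the two replicate wells gave conflicting results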
KCC2 ouabain: KCC2 inhibitors and activators, ouabain retest, confirmation, HEK-KCC2 cells; HEK293-KCC2, thallium flux FluoZin2 fluorescence; bidirectional: low = inhibitor, high = activator; raw Tl+ flux slope (below DMSO = inhibition, above = activation) at 10 µM; shares compounds with KCC2 mod; AID 1717, 2009; actives 48% (n = 3,700);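 active = thallium flux slope beyond 3 SD from same-plate DMSO control mean in most replicates, usually higher, sometimes lower; inconclusive = repeat tests gave conflicting results; inactive = no significant difference from controls in most replicates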;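 note: slope of initial-normalized fluorescence between seconds 10 and 20 after thallium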
HEK293 Tl flux2: native HEK Tl+ uptake effects, second counter-screen – HEK cells, counterscreen 2, counter-screen for KCC2 modulator project, confirmation. shares compounds with KCC2 mod. HEK293 parental, thallium flux FluoZin-2 fluorescence slope. thallium flux slope at 10 µM. actives 33% (n = 3,700). AID 1718, 2009;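 active = thallium flux slope above the same plate's solvent-control mean plus 3 SD in both duplicate wells; inconclusive = duplicate wells that disagreed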;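 note: run without ouabain in cells lacking the KCC2 cotransporter; slope of fluorescence scaled to its starting value between 10 and 20 s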
The depositor's hits bear a star; u = inconclusive; x = no result shown.

SMILES | Pf gamet viab | MT stabilizer | b-catenin transl | WT yeast gro inh | KCC2 mod | KCC2 sec1 | KCC2 bumet counter | KCC2 secondary2 | HEK counter1 | KCC2 ouabain | HEK293 Tl flux2
COc1cc(/C=N/NC(=O)c2c(C)nc3ccc(Cl)cn23)cc(OC)c1OC | -20 | x | x | x | x | x | x | x | x | x | x
O=C(c1ccc(-c2ccccc2)cc1)N1CCC(C(=O)N2CCCC2)CC1 | x | 3 | x | 11 | x | x | x | x | x | x | x
Cn1cc(Cl)c(C(=O)NC(=S)Nc2sc3c(c2C#N)CCCCC3)n1 | -2 | 2 | 1 | -19 | 11* | 0.0074 | 0.021* | u | 0.019* | 0.033* | 0.021*
CSc1nc2ccc(NS(=O)(=O)c3ccccc3F)cc2s1 | -29 | 3 | x | 12 | -0.064 | x | x | x | x | x | x
CCSC(=S)c1c(C)[nH]n(-c2ccccc2)c1=O | -3 | x | -3 | x | 101* | 0.046* | 0.1* | 0.04 | 0.061* | 0.067* | 0.028*
Cc1nn(C)cc1C(C(=O)NC1CCCCC1)N(C(=O)Cc1cccs1)c1ccc(Cl)cc1 (stereo not given) | x | 4 | x | 9 | -1.3 | x | x | x | x | x | x
Cc1ccc(S(=O)(=O)c2nc(C)oc2NCc2ccccc2)cc1 | x | 4 | 0 | -6 | x | 0.006 | 0.0055 | 0.033 | 0.0076 | u | 0.011
O=C(Nc1ccc2oc(-c3ccccc3)nc2c1)c1ccncc1 | -13 | 2 | 1 | 7 | -4.5* | 0.0068 | 0.0051 | 0.022* | 0.0074 | u | 0.011
CCCCC(=O)NC(c1ccc(C(C)C)cc1)c1ccc2cccnc2c1O (stereo not given) | -47 | x | x | x | x | x | x | x | x | x | x
COc1ccc(OC)c(NS(=O)(=O)c2ccc(Cl)s2)c1 | x | 13 | -2 | -54 | -0.053 | x | x | x | x | x | x
Cc1cc(C)c2cc(C#N)c(N3CCCC3)nc2c1 | x | 2 | -1 | 8 | 8.7* | 0.011 | 0.0059 | 0.036 | 0.007 | 0.026 | 0.01
COc1ccc(CNn2c(-c3cccc(C)c3)nc3ccccc3c2=O)cc1OC | -11 | 1 | -1 | -2 | x | 0.0094 | 0.006 | 0.03 | 0.0075 | 0.021 | 0.01
COc1ccc(-n2cc(-c3ccc(Cl)cc3)[nH]c2=S)cc1 | -14 | x | 0 | x | 5.7* | 0.025* | 0.013* | 0.03 | 0.0093* | 0.019 | 0.011
Cc1[nH][nH]c(=O)c1C(c1ccc(-c2ccc(F)cc2)o1)c1c(C)[nH][nH]c1=O | 22 | 2 | 0 | 21 | -5.2* | 0.017 | 0.0046 | 0.025* | 0.0074 | 0.013 | 0.011
COCCNCCCOc1ccc(C(C)(C)c2ccccc2)cc1 | 5 | 3 | x | 3 | -0.12 | x | x | x | x | x | x
CCCCn1c(=O)[nH]c(=O)c2c1nc(-c1ccc(C#N)cc1)n2C1CCCC1 | -11 | 2 | -4 | 5 | -1.1 | x | x | x | x | x | x
COC(=O)C1CCN(Cc2cn(-c3ccccc3)nc2-c2ccc3c(c2)OCO3)CC1 | -19 | 2 | -1 | 23 | -5.8* | 0.0099 | 0.0058 | 0.033 | 0.008 | 0.022 | 0.01
Clc1ccccc1C(c1ccccc1)(c1ccccc1)n1ccnc1 | x | 6 | 1 | 86 | -4.3* | 0.0095 | 0.0054 | 0.033 | 0.0057* | 0.019 | 0.01
Cc1cc(-c2c(C)[nH]n(-c3ccc(Cl)cc3)c2=O)n(-c2ccccc2)n1 | 12 | 1 | -1 | 4 | -0.5 | x | x | x | x | x | x
O=[N+]([O-])c1ccc(NC(=S)NCCc2ccc(F)cc2)cc1 | x | 1 | -1 | 85* | -6.1* | 0.0069 | 0.0038 | 0.021* | 0.0052* | 0.01* | 0.008*
COC(=O)C(C)Sc1snnc1-c1ccccc1 (stereo not given) | x | 1 | 3 | -8 | x | 0.016 | 0.004 | 0.029 | u | 0.015 | 0.0095
COc1cccc(C2=NN(C(=O)c3ccccc3)C(O)(C(F)(F)F)C2)c1 (stereo not given) | x | 2 | 0 | 42 | 3.2* | 0.011 | 0.018* | 0.033 | 0.012* | u | u
O=C(Nc1ccc(S(=O)(=O)NCc2ccco2)cc1)c1ccc2ccccc2n1 | x | 6 | -3 | 21 | x | 0.0087 | 0.0061 | 0.035 | 0.0046 | 0.02 | 0.011
CCCCc1ccc(-n2c(Cc3cccs3)n[nH]c2=S)cc1 | 2 | 6 | -2 | 74* | 58* | 0.006 | 0.097* | 0.063* | 0.08* | 0.053* | 0.067*
CN(c1ccccc1)S(=O)(=O)c1cccc(NC(=O)CC(C)(C)C)c1 | -17 | 2 | 2 | 10 | -1.3 | x | x | x | x | x | x
SMILES | Pf gamet viab | MT stabilizer | b-catenin transl | WT yeast gro inh | KCC2 mod | KCC2 sec1 | KCC2 bumet counter | KCC2 secondary2 | HEK counter1 | KCC2 ouabain | HEK293 Tl flux2
CCn1c(NC(=O)c2ccccc2)nc2ccccc21 | 7 | x | 3 | x | 31* | 0.0063 | 0.018* | 0.032 | 0.016* | u | 0.016*
CC(C)(C)C1C/C(=C/c2ccccn2)C(=O)/C(=C/c2ccccn2)C1 (stereo not given) | x | 52 | x | 69* | -3.4* | 0.011 | 0.0094* | 0.03 | 0.0095* | 0.023 | u
COc1ccc(CNc2ccc3c(c2)ncn3-c2ccccc2OC)cc1 | x | 2 | -2 | 30 | -1.2 | x | x | x | x | x | x
CCNS(=O)(=O)c1ccc(NC(=O)c2ccc(Cn3cc(Br)cn3)o2)cc1 | x | 5 | -1 | -10 | 0.0066 | x | x | x | x | x | x
CCN(CC)/C(Sc1ccccc1)=C(\C(Cl)=C(Cl)Cl)[N+](=O)[O-] | -5 | 5 | x | -6 | -4.9* | 0.005 | u | u | 0.0064* | u | 0.01
CSc1ccc(Cl)c(C(=O)OCC(=O)N(C)CCC#N)c1 | x | 4 | 0 | 0 | 0.14 | x | x | x | x | x | x
O=C(CSc1nnc(Cc2ccccc2)o1)c1ccc(F)cc1 | -4 | x | 0 | x | -4.3* | 0.005 | u | 0.022* | 0.0074 | u | 0.01
COc1ccc2c(C)cc(=S)[nH]c2c1 | -2 | 2 | 1 | 6 | 8* | 0.017 | 0.015* | 0.03 | 0.013* | 0.019 | 0.014*
